{
  "source": "paper PMC9862713",
  "about": "(Bioorganic & Medicinal Chemistry, 2023)",
  "key": {"[1]": {"target": "SARS-CoV-2 RdRp (Severe acute respiratory syndrome coronavirus 2, UniProt P0DTD1)", "experiment": "RdRp enzymatic assay", "type": "biochemical"}, "[2]": {"tested_on": "HEK-293", "experiment": "MTT cell viability / cytotoxicity assay", "type": "cell-based, Human", "conditions": "24 and 48 h, concentrations up to 100 µM", "method_in_brief": "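HEK-293 cells kept in DMEM with 2 mM L-glutamine, 10% heat-inactivated FBS and 1% pen/strep at 37 °C, 5% CO2. Seeded at 10,000 cells/well; compound or DMSO vehicle (0.5% final) added 24 h later, 24 or 48 h exposure. MTT 0.5 mg/ml final for 2 h at 37 °C, ethanol solubilisation, A570 (ref 650 nm). Eight serial dilutions in triplicate, sigmoidal dose–response fit; mean ± SD, three independent experiments.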"}, "[3]": {"experiment": "Aqueous kinetic solubility in PBS pH 7.4", "type": "physicochemical", "conditions": "for solubility kinetic at 24 h: phosphate buffered saline (PBS), pH 7.4, Kinetic solubility Sk"}, "[4]": {"conditions": "PBS pH 7.4, 25 °C, 24 h, target 250 µM, 2.5 % DMSO"}},
  "note": "“Also recorded” adds a separate entry of the source.",
  "data": [
    {"smiles": "O=C(OCCc1ccc(O)c(O)c1)c1cc(=O)c2c(O)cccc2o1", "note": "[Compound 15]", "values": [
      {"measurement": "Drop of potency (IC50 ratio)", "setting": "[1]; compared to the rigid ester 14", "result": 22, "unit": "fold"}
    ]},
    {"smiles": "CCCCOc1c(-c2ccc(O)c(O)c2)oc2cc(O)cc(O)c2c1=O", "note": "[Compound 4]", "values": [
      {"measurement": "Cytotoxicity on HEK-293", "setting": "[2]", "result": "no cytotoxicity effects; also recorded: did not appear to be cytotoxic"}
    ]},
    {"smiles": "O=c1c(OCCO)c(-c2ccc(O)c(O)c2)oc2cc(O)cc(O)c12", "note": "[Compound 5]", "values": [
      {"measurement": "Cytotoxicity on HEK-293", "setting": "[2]", "result": "no cytotoxicity effects; also recorded: did not appear to be cytotoxic"}
    ]},
    {"smiles": "CC(c1ccc(O)c(O)c1)c1cc(=O)c2c(O)cccc2o1", "note": "(stereo not drawn) [Compound 8]", "values": [
      {"measurement": "Cytotoxicity on HEK-293", "setting": "[2]", "result": "no cytotoxicity effects; also recorded: did not appear to be cytotoxic"}
    ]},
    {"smiles": "O=c1c(OCCCO)c(-c2ccc(O)c(O)c2)oc2cc(O)cc(O)c12", "note": "[Compound 6]", "values": [
      {"measurement": "Cytotoxicity on HEK-293", "setting": "[2]", "result": "did not appear to be cytotoxic; also recorded: no cytotoxicity"},
      {"measurement": "Kinetic solubility Sk", "setting": "[3]; [4]", "result": 231, "unit": "µM"}
    ]},
    {"smiles": "O=C(Oc1ccc(O)c(O)c1)c1cc(=O)c2c(O)cccc2o1", "note": "[Compound 14]", "values": [
      {"measurement": "Increase of activity (IC50 ratio)", "setting": "[1]; compared to 12 and 13", "result": "about 4 fold"},
      {"measurement": "solubility kinetic at 24 h", "setting": "[3]; [4]", "result": 1, "unit": "µM"}
    ]},
    {"smiles": "O=C(NCCNC(=S)Nc1ccc(O)c(O)c1)c1cc(=O)c2c(O)cccc2o1", "note": "[Compound 17]", "values": [
      {"measurement": "solubility kinetic at 24 h", "setting": "[3]; [4]", "result": 1, "unit": "µM"}
    ]},
    {"smiles": "O=c1cc(Cc2ccc(O)c(O)c2)oc2cccc(O)c12", "note": "[Compound 7]", "values": [
      {"measurement": "Improvement of kinetic solubility", "setting": "[3]; compared to the hits (luteolin, quercetin)", "result": "3 to 4", "unit": "fold"}
    ]},
    {"smiles": "O=c1cc(/C=C/c2ccc(O)c(O)c2)oc2cccc(O)c12", "note": "[Compound 12]", "values": [
      {"measurement": "solubility kinetic at 24 h", "setting": "[3]; [4]", "result": 1, "unit": "µM"}
    ]},
    {"smiles": "O=c1cc(C(CCCC(F)(F)F)c2ccc(O)c(O)c2)oc2cccc(O)c12", "note": "(stereo not drawn) [Compound 10]", "values": [
      {"measurement": "IC50 against SARS-CoV-2 RdRp", "setting": "[1]; enzymatic assay, 37 °C, 60 min, duplicate", "result": "no inhibition"}
    ]}
  ]
}
